Laboratory results reported in ChEMBL document CHEMBL1146041, “Synthesis and SAR of pyrrolotriazine-4-one based Eg5 inhibitors” (Bioorg Med Chem Lett, 2006).

Key:
Format in all cases: ADME, organism-based
Parameters in all cases: dose 10 mg/kg
[1] = Clearance in mouse at 10 mg/kg; settings: in vivo
Procedure, shortened: (§1)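 Mice (n = 3) dosed at 10 mg/kg in 50% PEG400/50% water; pharmacokinetic parameters given as mean ± deviation.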

[2] = Half life in mouse at 10 mg/kg; settings: in vivo; procedure, shortened: as §1
[3] = Volume of distribution in mouse at 10 mg/kg; settings: in vivo, read-out: Vdss; procedure, shortened: as §1
[4] = Mean residence time in mouse at 10 mg/kg; settings: in vivo; procedure, shortened: as §1

clearance [1]: 16 mL/min/kg
half-life [2]: 4.5 h
Vd [3]: 5.9 L/kg
MRT [4]: 6.5 h
SMILES: Cc1ccc(C(=O)N(CCCN)C(c2nn3c(Cl)ccc3c(=O)n2Cc2ccccc2)C2CC2)cc1 (centres undefined)
